Read-outs that look alike come from different tables or passages of the source.
Columns and labels:
KIT mutants [1] = type: cell-based; details: 1 μmol/L; for suppression of KIT activation (phosphorylation): COS-1, 4 double mutations (∆557-558 with V654A, T670I, D820G or N822K); for suppression of KIT phosphorylation: COS-1, single mutations in exons 13, 14, and 17, 30 minutes
GIST48 cells = test: Cell cycle analysis, GIST48; type: cell-based; details: GIST48, 1 μmol/L
In short: (§1)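 Test compound added at the doses stated, and cells harvested over a time course. Cells washed twice in PBS, fixed overnight in cold 70% ethanol, and pelleted at 5000 g for 5 min. Pellets incubated with 0.2 mg/mL RNase A for 1 h, then stained with 20 μg/mL propidium iodide at room temperature. DNA content read by flow cytometry. Mean ± SE of triplicate experiments.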

advanced GIST = details: cited from earlier work; for median PFS: advanced GIST patients
KIT mutants [2] = molecular target: KIT mutants (Homo sapiens, UniProt P10721, D816V); details: COS-1, D816V in exon 17; cited from earlier work
Chain of KIT mutants (Homo sapiens, UniProt P10721, D816V) (P10721 26-976 D816V): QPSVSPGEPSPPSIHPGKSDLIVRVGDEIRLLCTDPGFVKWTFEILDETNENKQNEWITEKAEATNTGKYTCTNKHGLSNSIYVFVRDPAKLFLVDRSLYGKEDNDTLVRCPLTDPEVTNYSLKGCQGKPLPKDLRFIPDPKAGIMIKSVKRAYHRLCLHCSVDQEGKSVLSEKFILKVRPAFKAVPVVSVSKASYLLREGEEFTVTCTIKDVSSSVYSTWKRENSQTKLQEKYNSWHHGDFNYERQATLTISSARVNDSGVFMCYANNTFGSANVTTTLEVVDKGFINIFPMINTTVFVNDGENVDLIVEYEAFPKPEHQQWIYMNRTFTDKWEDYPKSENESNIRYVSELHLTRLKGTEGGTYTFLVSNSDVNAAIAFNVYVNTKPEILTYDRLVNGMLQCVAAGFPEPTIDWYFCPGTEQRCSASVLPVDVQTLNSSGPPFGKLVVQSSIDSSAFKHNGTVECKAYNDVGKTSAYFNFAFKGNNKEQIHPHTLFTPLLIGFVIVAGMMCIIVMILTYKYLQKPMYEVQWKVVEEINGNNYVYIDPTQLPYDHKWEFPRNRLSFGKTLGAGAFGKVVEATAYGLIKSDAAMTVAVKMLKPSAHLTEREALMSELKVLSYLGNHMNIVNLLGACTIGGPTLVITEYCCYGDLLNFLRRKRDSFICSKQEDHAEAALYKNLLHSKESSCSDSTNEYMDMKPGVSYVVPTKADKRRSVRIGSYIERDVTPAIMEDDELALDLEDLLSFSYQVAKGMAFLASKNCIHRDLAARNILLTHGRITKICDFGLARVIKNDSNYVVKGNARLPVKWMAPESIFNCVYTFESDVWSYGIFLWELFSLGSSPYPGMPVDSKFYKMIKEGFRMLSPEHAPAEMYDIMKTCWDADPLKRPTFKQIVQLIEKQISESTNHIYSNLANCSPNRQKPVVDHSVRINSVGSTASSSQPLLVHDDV

GIST-T1 cells = test: Cell proliferation assay, GIST-T1; type: cell-based; details: imatinib-sensitive GIST-T1, Figure S2A
In short: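 GIST-T1 cells were grown in RPMI-1640 with 10% FBS at 37°C, 5% CO₂. 4 × 10⁴ cells were exposed to a range of test compound doses for 120 h. They were then stained with methylene blue for 1 h, and absorbance was read at […].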

GIST430 xenograft = GIST430 xenograft in NOD-SCID mice; type: in vivo; details: for KIT and KIT phosphorylation in tumors compared with controls: GIST430 xenograft tumors after treatment, Figure 6B
In short: (§2)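 Male NOD-SCID mice (6–8 weeks, SPF) received GIST430 cells (2 × 10⁷/mouse) s.c. At 50–100 mm³, vehicle or test compound in 20% (2-hydroxypropyl)-β-cyclodextrin was given orally on days 1–5 weekly for 2 weeks. Controls n=5, treated groups n=6. Tumor volume (length × width² × π/6) and body weight were recorded three times weekly up to 16 days. Comparison: Wilcoxon rank sum.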

GIST430 cells = test: Cell cycle analysis, GIST430; type: cell-based; details: BPR1J373 at 10 nmol/L, 100 nmol/L, and 1 μmol/L
In short: as §1

[3] = Body weight and survival of GIST430 xenograft mice; type: in vivo; details: regorafenib 30 mg/kg; for body weight (mean ± SE): oral, 2 weeks, BPR1J373 50 mg/kg, sunitinib 40 mg/kg
In short: as §2

| SMILES | suppression of KIT activation (phosphorylation) (KIT mutants [1]) | suppression of KIT phosphorylation (KIT mutants [1]) | cell cycle change (GIST48 cells) | disease control rate (advanced GIST; advanced GIST, initial phase II study) [%] | suppression of KIT phosphorylation (KIT mutants [2]) | antiproliferative effect (GIST-T1 cells) | KIT and KIT phosphorylation in tumors compared with controls (GIST430 xenograft) | median PFS (advanced GIST; third-line treatment, phase III) [months] | cell cycle change (GIST430 cells) | body weight (mean ± SE) [3] [g] | mice that died before completion of the experiment ([3]; 6 mice, died at day 14) | antitumor effect vs control, P (Wilcoxon rank sum test) (GIST430 xenograft; oral, day 1 to day 5 per week for 2 weeks, BPR1J373 50 mg/kg, sunitinib 40 mg/kg) | median PFS (advanced GIST; second-line treatment) [months] |
| --- | --- | --- | --- | --- | --- | --- | --- | --- | --- | --- | --- | --- | --- |
| Cc1ccc(NC(=O)c2ccc(CN3CCN(C)CC3)cc2)cc1Nc1nccc(-c2cccnc2)n1 [Imatinib] | variable effects | differentially suppressed | Neither 1 μmol/L imatinib nor nilotinib induced S or G2/M arrest | 81.6 | resistant | – | – | – | – | – | – | – | – |
| Cc1cn(-c2cc(NC(=O)c3ccc(C)c(Nc4nccc(-c5cccnc5)n4)c3)cc(C(F)(F)F)c2)cn1 [Nilotinib] | variable effects | differentially suppressed | Neither 1 μmol/L imatinib nor nilotinib induced S or G2/M arrest | – | resistant | best antiproliferative effects | – | – | – | – | – | – | – |
| CNC(=O)c1cc(Oc2ccc(NC(=O)Nc3ccc(Cl)c(C(F)(F)F)c3)c(F)c2)ccn1 [Regorafenib] | variable effects | differentially suppressed | only a mild increase in subG1 and a mild decrease in S and G2/M proportions | – | – | – | decreased expression levels of KIT and KIT phosphorylation | 4.8 | did not induce significant cell cycle changes | 28.82 ± 0.52 | 1 | – | – |
| CCN(CC)CCNC(=O)c1c(C)[nH]c(/C=C2\C(=O)Nc3ccc(F)cc32)c1C [Sunitinib] | variable effects | differentially suppressed | – | – | resistant | best antiproliferative effects | decreased expression levels of KIT and KIT phosphorylation | – | – | 29.1 ± 1.04 | – | 0.03 | 6.8 |

— PMC6215875 (Cancer Science, 2018)
